Laboratory results published in article PMC2868107 (Biochemistry, 2010).
Like-named read-outs stand apart in the source and are kept apart here. Where a SMILES comes first, the peptide text is derived from it. Where no end group is shown, it is not given here.

Columns and labels:
[1] = molecular target: Neuropilin-1 (Homo sapiens) (UniProt O14786); experiment: SPR; details: cited from earlier work
neuropilin-2 = molecular target: T1, neuropilin-2 (Homo sapiens, UniProt O60462); experiment: Sedimentation velocity analytical ultracentrifugation with neuropilin-2; assay type: binding
T1 sequence (O60462 276-595 limits assumed): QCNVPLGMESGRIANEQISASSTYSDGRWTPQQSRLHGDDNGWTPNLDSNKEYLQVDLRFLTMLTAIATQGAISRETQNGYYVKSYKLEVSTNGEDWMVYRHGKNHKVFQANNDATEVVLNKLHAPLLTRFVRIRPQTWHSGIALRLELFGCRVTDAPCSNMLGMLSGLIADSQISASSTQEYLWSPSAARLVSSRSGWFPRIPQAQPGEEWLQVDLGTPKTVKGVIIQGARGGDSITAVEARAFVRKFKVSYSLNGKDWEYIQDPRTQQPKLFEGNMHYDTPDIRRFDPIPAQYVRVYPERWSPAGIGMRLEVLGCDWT
Method in brief: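 Sedimentation velocity was run at 4°C and 40,000 rpm in 10 mM Tris pH 7.5, 150 mM NaCl, 1 mM sodium azide. Human neuropilin-2 b1b2 was held at 8 μM. The oxidised dimeric C-terminal Sema3F peptide was added at 2.5X molar excess. Absorbance was read at 280 nm. Sedimentation coefficient distributions (0.1–6 s) were fit to numerical Lamm equation solutions, using calculated buffer density, viscosity and partial specific volumes.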

neuropilin-1 [2] = molecular target: T2, neuropilin-1 (Homo sapiens, UniProt O14786); assay type: binding
T2 sequence (O14786 273-586 limits assumed): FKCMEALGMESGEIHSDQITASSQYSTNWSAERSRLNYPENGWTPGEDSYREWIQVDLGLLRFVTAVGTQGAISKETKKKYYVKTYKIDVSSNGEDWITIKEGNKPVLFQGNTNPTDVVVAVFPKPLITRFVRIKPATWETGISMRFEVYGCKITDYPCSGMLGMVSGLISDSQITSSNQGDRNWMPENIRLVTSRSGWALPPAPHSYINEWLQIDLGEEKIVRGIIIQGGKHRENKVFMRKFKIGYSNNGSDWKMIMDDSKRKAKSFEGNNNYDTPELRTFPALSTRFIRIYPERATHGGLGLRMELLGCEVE

neuropilin-1 [3] = details: cited from earlier work
axon = details: cited from earlier work
[4] = molecular target: T3, core ligand binding region (b1b2) of human neuropilin-2 (human, UniProt O60462 277-592); experiment: AUC
T3 sequence (looked up): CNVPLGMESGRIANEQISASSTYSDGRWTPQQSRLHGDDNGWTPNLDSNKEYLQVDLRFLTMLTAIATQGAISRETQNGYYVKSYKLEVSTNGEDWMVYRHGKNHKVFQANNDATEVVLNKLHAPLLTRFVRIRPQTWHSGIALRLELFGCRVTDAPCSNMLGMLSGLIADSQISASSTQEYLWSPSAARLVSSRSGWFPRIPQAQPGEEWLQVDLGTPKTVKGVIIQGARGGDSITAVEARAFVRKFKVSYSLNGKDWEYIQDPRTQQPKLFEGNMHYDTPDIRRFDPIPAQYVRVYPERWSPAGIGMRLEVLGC

[5] = molecular target: core ligand binding region (b1b2) of human neuropilin-1 (human) (UniProt O14786); experiment: plate-based inhibition assay
core ligand binding region (b1b2) of human neuropilin-1 (human), sequence (O14786 22-923): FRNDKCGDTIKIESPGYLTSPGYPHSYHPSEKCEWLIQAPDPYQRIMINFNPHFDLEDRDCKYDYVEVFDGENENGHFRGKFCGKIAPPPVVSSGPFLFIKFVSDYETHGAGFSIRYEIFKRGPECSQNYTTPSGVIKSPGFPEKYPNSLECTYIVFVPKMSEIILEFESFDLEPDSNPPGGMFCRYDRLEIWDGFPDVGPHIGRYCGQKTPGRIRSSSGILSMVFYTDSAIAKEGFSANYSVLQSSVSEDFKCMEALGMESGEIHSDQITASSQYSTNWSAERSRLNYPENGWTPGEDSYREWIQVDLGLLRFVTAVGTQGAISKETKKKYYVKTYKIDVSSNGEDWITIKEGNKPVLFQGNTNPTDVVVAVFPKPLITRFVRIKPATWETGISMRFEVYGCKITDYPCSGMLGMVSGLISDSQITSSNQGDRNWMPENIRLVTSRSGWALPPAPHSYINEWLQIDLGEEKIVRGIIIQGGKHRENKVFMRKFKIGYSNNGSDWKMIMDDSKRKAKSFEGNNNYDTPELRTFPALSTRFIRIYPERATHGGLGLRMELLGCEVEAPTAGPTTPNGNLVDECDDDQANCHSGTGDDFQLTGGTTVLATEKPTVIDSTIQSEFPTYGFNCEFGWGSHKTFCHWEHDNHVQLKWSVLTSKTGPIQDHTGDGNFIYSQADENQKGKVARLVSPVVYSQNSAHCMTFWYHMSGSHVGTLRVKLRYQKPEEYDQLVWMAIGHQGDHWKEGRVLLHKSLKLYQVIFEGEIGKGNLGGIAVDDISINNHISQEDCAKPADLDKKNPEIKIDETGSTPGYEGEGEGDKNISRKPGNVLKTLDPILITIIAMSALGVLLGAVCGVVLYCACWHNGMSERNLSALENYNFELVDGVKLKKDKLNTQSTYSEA

[6] = molecular target: core ligand binding region (b1b2) of human neuropilin-1 (human) (UniProt O14786); experiment: plate-based inhibition assay; remark: listed apart in the source
furin = experiment: Furin processing of Sema3F C-terminus; assay type: cell-based; details: C-terminal Hgh fusion, western blot
Method in brief: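 The C-terminal neuropilin-binding region of human Sema3F (residues 605-785) was fused to human growth hormone. Cells were kept in α-MEM with 5% FBS, moved at 80% confluence to serum-free Hybridoma-SFM, and PEI-transfected with 1 μg DNA/mL at a 3:1 PEI:DNA ratio. Hosts were CHO, furin-deficient FD11, furin-overexpressing CHO, and COS-7 with or without furin inhibitors. Media were western-blotted with anti-Hgh polyclonal (1:10,000) and HRP anti-rabbit (1:20,000) antibodies, then chemiluminescence.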

Neuropilin-1 (Homo sapiens), sequence (O14786 22-923): as above

Question: For VEGF (from UniProt P15692), which Kd [1] is on record?
Answer: The Kd was 2000 nM.

Question: For “GLIHQYCQGYWRHVPPSPREAPGAPRSPEPDQKKPRNRRHHPPDT (disulfide (positions not given here)) [C-Sema]”, which “% of species, peak a” value (neuropilin-2; neuropilin-2 8 μM + C-Sema 2.5X molar excess, free C-Sema) is on record?
Answer: The value was 32%.

Question: What about the “c(M), peak a” value (neuropilin-2; neuropilin-2 8 μM + C-Sema 2.5X molar excess, free C-Sema (expected 10.7 kDa)) of the same molecule?
Answer: Its value is 11.1 ± 0.6 kDa.

Question: What about the “% of species, peak c” value (neuropilin-2; neuropilin-2 8 μM + C-Sema 2.5X molar excess, neuropilin-2 dimer) of the same molecule?
Answer: Its value is 4%.

Question: And the “% of species, peak b” value (neuropilin-2; neuropilin-2 8 μM + C-Sema 2.5X molar excess, neuropilin-2 monomer)?
Answer: Its value is 58%.

Question: What about the “interaction with neuropilin-2 by sedimentation velocity” value (neuropilin-2; neuropilin-2 8 μM, peptide 2.5X molar excess) of the same molecule?
Answer: Its value is “no significant interaction with neuropilin-2”.

Question: For `CC(C)C[C@H](NC(=O)[C@H](Cc1c[nH]c2ccccc12)NC(=O)[C@@H](NC(=O)[C@H](C)N)[C@@H](C)O)C(=O)N1CCC[C@H]1C(=O)N1CCC[C@H]1C(=O)N[C@@H](CCCNC(=N)N)C(=O)O` [ATWLPPR] (H-ATWLPPR-OH), which IC50 (neuropilin-1 [2]) is on record?
Answer: The IC50 was 10500 ± 2000 nM.

Question: Which “increase in apparent affinity of VEGF with four fold higher neuropilin density” value (neuropilin-1 [3]) does the source give for VEGF here?
Answer: Its value is “twenty”.

Question: And the “effect on semaphorin mediated growth cone collapse” value (axon)?
Answer: The value was “directly antagonize semaphorin mediated growth cone collapse”.

Question: For GLIHQYCQGYWRHVPPSPREAPGAPRSPEPQDQKKPRNRR (also: disulfide-linked dimer (interchain disulfide)), which “stoichiometry N” value [4] is on record?
Answer: The value was 1 neuropilin-2:C-furSema.

Question: What about the IC50 [5] of the same molecule?
Answer: The IC50 was 46 nM.

Question: What about the IC50 [6] of the same molecule?
Answer: The IC50 was 45 nM.

B1: Sema3F (Ig-basic): C-terminal neuropilin binding region of human Sema3F (residues 605-785) with C-terminal human growth hormone fusion (protein)
chain: ANKNAVESVQYGVAGSAAFLECQPRSPQATVKWLFQRDPGDRRREIRAEDRFLRTEQGLLLRALQLSDRGLYSCTATENNFKHVVTRVQLHVLGRDAVHAALFPPLSMSAPPPPGAGPPTPPYQELAQLLAQPEVGLIHQYCQGYWRHVPPSPREAPGAPRSPEPQDQKKPRNRR
modifications: left off: Human Growth Hormone (Hgh), N-terminal, kept
Question: For B1, which “processing state of Sema3F” value (furin; CHO cells overexpressing furin) is on record?
Answer: The value was “only the processed form”.

Question: What about the “processing state of Sema3F” value (furin; COS-7 cells, no furin inhibitor) of the same molecule?
Answer: The value was “nearly completely processed”.

Question: And the “proteolytic processing of Sema3F (fraction processed)” value (furin; Cos7 cells, no furin inhibitor)?
Answer: Its value is greater than 95%.

Question: What about the “processing state of Sema3F” value (furin; FD11 CHO cells lacking furin activity) of the same molecule?
Answer: Its value is “solely the unprocessed form”.

Question: What about the “processing state of Sema3F” value (furin; wild-type CHO cells) of the same molecule?
Answer: The value was “a mixture of processed and unprocessed forms”.

B2: Neuropilin-2: core ligand binding region (b1b2) of human neuropilin-2 (protein)
chain: CNVPLGMESGRIANEQISASSTYSDGRWTPQQSRLHGDDNGWTPNLDSNKEYLQVDLRFLTMLTAIATQGAISRETQNGYYVKSYKLEVSTNGEDWMVYRHGKNHKVFQANNDATEVVLNKLHAPLLTRFVRIRPQTWHSGIALRLELFGCRVTDAPCSNMLGMLSGLIADSQISASSTQEYLWSPSAARLVSSRSGWFPRIPQAQPGEEWLQVDLGTPKTVKGVIIQGARGGDSITAVEARAFVRKFKVSYSLNGKDWEYIQDPRTQQPKLFEGNMHYDTPDIRRFDPIPAQYVRVYPERWSPAGIGMRLEVLGC
Question: With B2 as the molecule, how does the “% of species, peak b” value (neuropilin-2; neuropilin-2 alone, 8 μM, dimer) read?
Answer: The value was 3%.

Question: And the “c(M), peak b” value (neuropilin-2; neuropilin-2 alone, 8 μM, dimer (expected 76.8 kDa))?
Answer: The value was 74.3 ± 3.0 kDa.

Question: What about the “s20,w, peak b” value (neuropilin-2; neuropilin-2 alone, 8 μM, dimer, 4°C, 10 mM Tris pH 7.5, 150 mM NaCl) of the same molecule?
Answer: Its value is 4.73 S.

Question: And the “% of species, peak a” value (neuropilin-2; neuropilin-2 alone, 8 μM, monomer)?
Answer: The value was 97%.

Question: And the “c(M), peak a” value (neuropilin-2; neuropilin-2 alone, 8 μM, monomer (expected 38.4 kDa))?
Answer: The value was 37.9 ± 1.9 kDa.

Question: What about the “c(M), peak a” value (neuropilin-2; neuropilin-2 alone, 8 μM, monomer (expected 38.4 kDa), listed as neuropilin-2) of the same molecule?
Answer: Its value is 37.9 kDa.

Question: And the “s20,w, peak a” value (neuropilin-2; neuropilin-2 alone, 8 μM, monomer, 4°C, 10 mM Tris pH 7.5, 150 mM NaCl)?
Answer: The value was 3.03 S.
